Laboratory results from ChEMBL document CHEMBL2021883, “Amino acid, dipeptide and pseudodipeptide conjugates of ring-substituted 8-aminoquinolines: synthesis and evaluation of anti-infective, β-haematin inhibition and cytotoxic activities” (Eur J Med Chem, 2012).
Values after ≈ are worked out from the molar mass of the structure shown. Active and inactive are the calls of the source. Unless noted, the calls are words filed in the database; no cut-off is given here.

Columns and labels:
Plasmodium falciparum [1] = assay: Antimalarial activity against chloroquine-sensitive Plasmodium falciparum D6 assessed as plasmodial LDH activity; assay type: functional, organism-based
Staphylococcus aureus [2] = assay: Antimicrobial activity against methicillin-resistant Staphylococcus aureus ATCC 43300 by CLSI method; assay type: functional, organism-based
[3] = Selectivity index, ratio of IC50 for african green monkey Vero cells to IC50 for chloroquine-sensitive Plasmodium falciparum D6; assay type: toxicity, cell-based; settings: Vero cells versus Plasmodium falciparum D6, read-out: Ratio IC50
[4] = tested on: Mycobacterium intracellulare; assay: Antimicrobial activity against Mycobacterium intracellulare ATCC 23068 by Franzblau method; assay type: functional, organism-based
[5] = Inhibition of beta-hematin formation; assay type: functional
Vero = assay: Cytotoxicity against african green monkey Vero cells upto 23.8 […] by neutral dye assay; assay type: cell-based, Chlorocebus sabaeus
How it was run: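 Vero monkey kidney cells were exposed to compound up to a highest concentration of 23.8, with viability read by neutral red uptake.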

Plasmodium falciparum [6] = assay: Antimalarial activity against chloroquine-resistant Plasmodium falciparum W2 assessed as plasmodial LDH activity; assay type: functional, organism-based
Pseudomonas aeruginosa = assay: Antimicrobial activity against Pseudomonas aeruginosa ATCC 27853 by CLSI method; assay type: functional, organism-based
How it was run: (§1)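 Antibacterial testing used CLSI/NCCLS broth dilution for aerobically growing bacteria, with 20 as the highest test concentration.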

[7] = Selectivity index, ratio of IC50 for african green monkey Vero cells to IC50 for chloroquine-resistant Plasmodium falciparum W2; assay type: toxicity, cell-based; settings: Vero cells versus Plasmodium falciparum W2, read-out: Ratio IC50
Leishmania donovani = assay: Antileishmanial activity against Leishmania donovani promastigote by Alamar Blue assay; assay type: functional, organism-based
Staphylococcus aureus [8] = assay: Antimicrobial activity against Staphylococcus aureus ATCC 29213 by CLSI method; assay type: functional, organism-based
Escherichia coli [9] = assay: Antimicrobial activity against Escherichia coli ATCC 35218 by CLSI method; assay type: functional, organism-based
Plasmodium berghei = assay: Antimalarial activity against Plasmodium berghei blood-schizont in mouse malaria model assessed as elimination of parasitemia at 100 mg/kg, po for 4 days for 4 days measured after 7 days; assay type: functional, organism-based; set-up: dose 100 mg/kg
How it was run: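 P. berghei-infected mice, 6 per group, received compound orally once daily for 4 days at 10, 25, 50 or 100 mg/kg/day. "Active" meant all treated animals were parasitaemia-negative up to D+7. "Curative" meant complete parasite elimination with survival to D+60. Outcomes were recorded as cured/total.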

Aspergillus fumigatus = assay: Antifungal activity against Aspergillus fumigatus; assay type: functional, organism-based
How it was run: (§2)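 Yeasts and A. fumigatus were tested by broth microdilution following the NCCLS antifungal standards. The highest test concentration was 20.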

Candida albicans [10] = assay: Antifungal activity against Candida albicans at 20 ug/ml; assay type: functional, organism-based
How it was run: (§3)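 Broth dilution antifungal testing followed the NCCLS reference method for yeasts, with 20 as the highest test concentration. MIC was the lowest concentration with no detectable growth. MFC was the lowest concentration killing the organism.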

Candida albicans [11] = assay: Fungicidal activity against Candida albicans at 20 ug/ml; assay type: functional, organism-based; how it was run: as §3
Cryptococcus neoformans = assay: Antifungal activity against Cryptococcus neoformans; assay type: functional, organism-based; how it was run: as §2
Candida albicans [12] = assay: Antifungal activity against Candida albicans; assay type: functional, organism-based; how it was run: as §2
[13] = tested on: Mycobacterium intracellulare; assay: Antimicrobial activity against Mycobacterium intracellulare ATCC 23068 at 20 ug/ml by Franzblau method; assay type: functional, organism-based
[14] = tested on: Mycobacterium intracellulare; assay: Bactericidal activity against Mycobacterium intracellulare ATCC 23068 at 20 ug/ml by Franzblau method; assay type: functional, organism-based
Escherichia coli [15] = assay: Bactericidal activity against Escherichia coli ATCC 35218 at 20 ug/ml by CLSI method; assay type: functional, organism-based; how it was run: as §1
Escherichia coli [16] = assay: Antimicrobial activity against Escherichia coli ATCC 35218 at 20 ug/ml by CLSI method; assay type: functional, organism-based; how it was run: as §1
Nakaseomyces glabratus = assay: Antifungal activity against Candida glabrata; assay type: functional, organism-based; how it was run: as §2
[17] = Plasmodium falciparum, D6, read-out: IC50
[18] = Plasmodium falciparum, W2, read-out: IC50
[19] = Leishmania donovani, read-out: IC50

SMILES	IC50 (Plasmodium falciparum [1]; [17]) [µg/mL]	Activity (Staphylococcus aureus [2])	selectivity ratio [3]	Activity [4]	IC50 [5] [µM]	IC50 (Vero)	IC50 (Plasmodium falciparum [6]; [18]) [µg/mL]	Activity (Pseudomonas aeruginosa)	selectivity ratio [7]	IC50 (Leishmania donovani)	IC90 (Leishmania donovani)	Activity (Staphylococcus aureus [8])	Activity (Escherichia coli [9])	Activity (Aspergillus fumigatus)	IC90 (Leishmania donovani; Leishmania donovani) [µg/mL]	IC50 (Leishmania donovani; [19]) [µg/mL]	Activity (Candida albicans [11])	IC50 (Cryptococcus neoformans) [µg/mL]	MFC (Cryptococcus neoformans) [µg/mL]	MIC (Cryptococcus neoformans) [µg/mL]	other results
COc1cc(NC(C)CCCNC(=O)C[C@H](NC(=O)[C@@H](N)CCCNC(=N)N)C(=O)O)c2ncccc2c1 (stereo not given in full)	3 (≈ 5.65 µM)	inactive	> 7.9	inactive	120	Non-toxic	2.9 (≈ 5.47 µM)	inactive	> 8.2	Not Active	inactive	inactive	inactive	–	–	–	–	–	–	–	–
COc1cc(NC(C)CCCNC(=O)[C@H](CCCCN)NC(=O)[C@@H](N)CCCCN)c2nc(C(C)(C)C)ccc2c1 (stereo not given in full)	0.63 (≈ 1.1 µM)	inactive	> 37.7	inactive	73	Non-toxic	0.4 (≈ 0.7 µM)	inactive	> 59.5	–	–	inactive	inactive	inactive	39 (≈ 68.2 µM)	19 (≈ 33.2 µM)	inactive	3.5 (≈ 6.12 µM)	5 (≈ 8.74 µM)	5 (≈ 8.74 µM)	Activity (Plasmodium berghei): Active; Activity (Candida albicans [10]): inactive
COc1cc(NC(C)CCCNC(=O)[C@H](CCCNC(=N)N)NC(=O)[C@@H](N)CCCNC(=N)N)c2nc(C(C)(C)C)ccc2c1 (stereo not given in full)	0.97 (≈ 1.54 µM)	–	> 24.5	inactive	53	Non-toxic	0.82 (≈ 1.31 µM)	inactive	> 29	–	–	–	inactive	inactive	31 (≈ 49.4 µM)	9 (≈ 14.3 µM)	inactive	2.5 (≈ 3.98 µM)	5 (≈ 7.96 µM)	5 (≈ 7.96 µM)	Activity (Plasmodium berghei): Active; IC50 (Staphylococcus aureus [2]): 7 µg/mL (≈ 11.1 µM); MBC (Staphylococcus aureus [2]): 20 µg/mL (≈ 31.9 µM); MIC (Staphylococcus aureus [2]): 10 µg/mL (≈ 15.9 µM); IC50 (Candida albicans [12]): 15 µg/mL (≈ 23.9 µM); MIC (Candida albicans [12]): 20 µg/mL (≈ 31.9 µM); Activity [13]: inactive; Activity [14]: inactive; Activity (Escherichia coli [15]): inactive; Activity (Escherichia coli [16]): inactive
COc1cc(NC(C)CCCNC(=O)CC[C@H](NC(=O)[C@@H](N)CCCNC(=N)N)C(=O)O)c2ncccc2c1 (stereo not given in full)	1.8 (≈ 3.3 µM)	inactive	> 13.2	inactive	–	Non-toxic	1.8 (≈ 3.3 µM)	inactive	> 13.2	Not Active	inactive	inactive	inactive	–	–	–	–	–	–	–	–
COc1cc(NC(C)CCCNC(=O)C[C@@H](NC(=O)[C@H](N)CCCCN)C(=O)O)c2ncccc2c1 (stereo not given in full)	2.4 (≈ 4.78 µM)	inactive	> 9.9	inactive	160	Non-toxic	3.2 (≈ 6.37 µM)	inactive	> 7.4	Not Active	inactive	inactive	inactive	inactive	–	–	inactive	4.5 (≈ 8.95 µM)	10 (≈ 19.9 µM)	10 (≈ 19.9 µM)	Activity (Candida albicans [10]): inactive
COc1cc(NC(C)CCCNC(=O)C[C@@H](NC(=O)[C@H](N)CCCNC(=N)N)C(=O)O)c2ncccc2c1 (stereo not given in full)	3.2 (≈ 6.03 µM)	inactive	> 7.4	inactive	210	Non-toxic	4.2 (≈ 7.92 µM)	inactive	> 5.6	–	–	inactive	inactive	–	33 (≈ 62.2 µM)	20.1 (≈ 37.9 µM)	–	–	–	–	–
COc1cc(NC(C)CCCNC(=O)[C@@H](CCCNC(=N)N)NC(=O)[C@H](N)CCCNC(=N)N)c2ncccc2c1 (stereo not given in full)	1.3 (≈ 2.27 µM)	inactive	> 18.3	inactive	32	Non-toxic	1.7 (≈ 2.97 µM)	inactive	> 14	–	–	inactive	inactive	inactive	36 (≈ 63 µM)	17 (≈ 29.7 µM)	inactive	7 (≈ 12.2 µM)	10 (≈ 17.5 µM)	10 (≈ 17.5 µM)	Activity (Candida albicans [10]): inactive
COc1cc(NC(C)CCCNC(=O)[C@@H](CCCN)NC(=O)[C@H](N)CCCN)c2ncccc2c1 (stereo not given in full)	–	inactive	–	inactive	420	Non-toxic	4.76 (≈ 9.76 µM)	inactive	> 5	–	inactive	inactive	inactive	inactive	–	40 (≈ 82 µM)	inactive	3.5 (≈ 7.18 µM)	5 (≈ 10.3 µM)	5 (≈ 10.3 µM)	IC50 (Plasmodium falciparum [1]): Not Active; Activity (Candida albicans [10]): inactive
C[C@@H]1[C@H](O)[C@@H](C)/C=C/C=C/C=C/C=C/C=C/C=C/C=C/[C@H](O[C@@H]2O[C@H](C)[C@@H](O)[C@H](N)[C@@H]2O)C[C@@H]2O[C@](O)(C[C@@H](O)C[C@@H](O)[C@H](O)CC[C@@H](O)C[C@@H](O)CC(=O)O[C@H]1C)C[C@H](O)[C@H]2C(=O)O [AMPHOTERICIN B]	–	–	–	–	–	–	–	–	–	–	–	–	–	–	0.35 (≈ 0.379 µM)	–	–	–	1.5 (≈ 1.62 µM)	–	MFC (Nakaseomyces glabratus): 0.625 µg/mL (≈ 0.676 µM); MIC (Nakaseomyces glabratus): 0.31 µg/mL (≈ 0.335 µM); MIC (Candida albicans [12]): 0.63 µg/mL (≈ 0.682 µM)
COc1cc(NC(C)CCCNC(=O)NCCC[C@@H](N)C(=O)O)c2nc(C(C)(C)C)ccc2c1 (stereo not given in full)	4.2 (≈ 8.87 µM)	inactive	> 5.5	inactive	250	Non-toxic	4.76 (≈ 10.1 µM)	inactive	5	Not Active	inactive	inactive	inactive	–	–	–	–	–	–	–	–
COc1cc(NC(C)CCCNC(=O)C[C@@H](NC(=O)[C@H](N)CCCNC(=N)N)C(=O)O)c2nc(C(C)(C)C)ccc2c1 (stereo not given in full)	1.8 (≈ 3.07 µM)	inactive	> 13.2	inactive	127	Non-toxic	2.6 (≈ 4.43 µM)	inactive	> 9.1	Not Active	inactive	inactive	inactive	–	–	–	–	–	–	–	Activity (Plasmodium berghei): Active
COc1cc(NC(C)CCCNC(=O)[C@H](CCCN)NC(=O)[C@@H](N)CCCN)c2ncccc2c1 (stereo not given in full)	–	inactive	–	inactive	> 1000	Non-toxic	–	inactive	–	–	–	inactive	inactive	inactive	20 (≈ 41 µM)	4 (≈ 8.2 µM)	inactive	5.5 (≈ 11.3 µM)	20 (≈ 41 µM)	10 (≈ 20.5 µM)	IC50 (Plasmodium falciparum [1]): Not Active; Activity (Plasmodium berghei): Active; IC50 (Plasmodium falciparum [6]): Not Active; Activity (Candida albicans [10]): inactive
COc1cc(NC(C)CCCNC(=O)C[C@H](NC(=O)[C@@H](N)CCCN)C(=O)O)c2nc(C(C)(C)C)ccc2c1 (stereo not given in full)	2.7 (≈ 4.96 µM)	inactive	> 8.8	inactive	40	Non-toxic	3 (≈ 5.51 µM)	inactive	> 7.9	–	–	inactive	inactive	inactive	36 (≈ 66.1 µM)	20 (≈ 36.7 µM)	–	4 (≈ 7.34 µM)	20 (≈ 36.7 µM)	20 (≈ 36.7 µM)	IC50 (Candida albicans [12]): 15 µg/mL (≈ 27.5 µM); MFC (Candida albicans [12]): 20 µg/mL (≈ 36.7 µM); MIC (Candida albicans [12]): 20 µg/mL (≈ 36.7 µM)
